# Laboratory results reported in paper PMC3053384 (Pediatric blood & cancer, 2010).
# Like-named read-outs stand apart in the source and are kept apart here. Marks after values point to notes of the source that are not given here.
# What was measured:
# [1] = Pediatric phase 1 trial: toxicity, DLT and MTD; assay type: in vivo, human; conditions: for No. of patients with DLT: first course; for No. of courses with Grade 3 Anemia / No. of courses with Grade 3 Lymphopenia / No. of courses with Grade 3 Neutropenia / No. of courses with Grade 3 Thrombocytopenia / No. of courses with Grade 4 Anemia / No. of courses with Grade 4 Lymphopenia / No. of courses with Grade 4 Thrombocytopenia / No. of courses with Grade 4 Neutropenia: independent of frequency or attribution; for No. of courses with Grade 4 Neutropenia: dose-limiting
# [2] = tested on: recurrent or refractory solid tumors; experiment: Pediatric phase 1 trial: tumor response; assay type: in vivo, human
# Summary of the method: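 Children with recurrent or refractory solid tumors received the test compound as a 1-hour IV infusion on days 1, 8 and 15 of each 28-day course, at 5, 7, 9 or 12 mg/m2/dose. The compound was diluted in 5% dextrose in water to a final ≤ 150 μg/mL. Patients with haematologic DLT continued at the next lower dose level. Radiographic response was assessed by NCI RECIST.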
# [3] = Pediatric phase 1 trial: plasma pharmacokinetics after first dose; design: species or system human; conditions: in vivo
# [4] = molecular target: kinesin spindle protein (KSP/HsEg5); conditions: read-out: binding constant, Ki; cited from earlier work
# [5] = tested on: Ewing sarcoma, Wilms tumor, glioblastoma, rhabdoid tumor and acute lymphoblastic leukemia xenografts; conditions: cited from earlier work
# [6] = tested on: adult tumors (breast, ovarian and other cancers); conditions: 18 mg/m^2 once every 21 days; cited from earlier work
# [7] = cited from earlier work
# [8] = 12 mg/m^2 dose level, of 6 evaluable
# [9] = Course 1 (19 courses), non-dose-limiting, related to protocol therapy
# [10] = Courses 2-7 (15 courses), non-dose-limiting, related to protocol therapy
compound,measurement,setting,value
"Cc1ccc(C(=O)N(CCCN)[C@@H](c2nc3cc(Cl)ccc3c(=O)n2Cc2ccccc2)C(C)C)cc1 [ispinesib, Ispinesib]",No. of patients with DLT,"[1]; 5 mg/m^2/dose, 3 evaluable patients",0
same,No. of patients with DLT,"[1]; 9 mg/m^2/dose, 6 evaluable patients",1
same,No. of patients with DLT,"[1]; 12 mg/m^2/dose, 6 evaluable patients",3
same,patients with dose-limiting hyperbilirubinemia (grade 3),[1]; [8],1/6
same,patients with dose-limiting neutropenia (grade 4),[1]; [8],2/6
same,pediatric MTD higher than recommended adult phase II dose,[1]; 9 vs 7 mg/m^2/dose,~30%
same,No. of courses with Grade 3 Anemia,[1]; Course 1 (19 courses),1
same,No. of courses with Grade 3 Lymphopenia,[1]; Course 1 (19 courses),2
same,No. of courses with Grade 3 Neutropenia,[1]; Course 1 (19 courses),5
same,No. of courses with Grade 3 Thrombocytopenia,[1]; Course 1 (19 courses),1
same,No. of courses with Grade 4 Anemia,[1]; Course 1 (19 courses),0
same,No. of courses with Grade 4 Lymphopenia,[1]; Course 1 (19 courses),1
same,No. of courses with Grade 4 Thrombocytopenia,[1]; Course 1 (19 courses),0
same,No. of courses with Grade 4 Neutropenia,[1]; Course 1 (19 courses),3 ^*
same,"No. of courses with ALT toxicity, Grade 3",[1]; [9],1
same,"No. of courses with ALT toxicity, Grades 1 and 2",[1]; [9],3
same,"No. of courses with AST toxicity, Grade 3",[1]; [9],1
same,"No. of courses with AST toxicity, Grades 1 and 2",[1]; [9],2
same,"No. of courses with Alkaline phosphatase toxicity, Grade 3",[1]; [9],0
same,"No. of courses with Alkaline phosphatase toxicity, Grades 1 and 2",[1]; [9],2
same,"No. of courses with Constipation, Grade 3",[1]; [9],0
same,"No. of courses with Constipation, Grades 1 and 2",[1]; [9],2
same,"No. of courses with Diarrhea, Grade 3",[1]; [9],0
same,"No. of courses with Diarrhea, Grades 1 and 2",[1]; [9],2
same,"No. of courses with Electrolyte abnormality, Grade 3",[1]; [9],0
same,"No. of courses with Electrolyte abnormality, Grades 1 and 2",[1]; [9],4
same,"No. of courses with Fatigue, Grade 3",[1]; [9],0
same,"No. of courses with Fatigue, Grades 1 and 2",[1]; [9],3
same,"No. of courses with Hyperbilirubinemia, Grade 3",[1]; [9],1
same,"No. of courses with Hyperbilirubinemia, Grades 1 and 2",[1]; [9],1
same,"No. of courses with Hypoalbuminemia, Grade 3",[1]; [9],0
same,"No. of courses with Hypoalbuminemia, Grades 1 and 2",[1]; [9],3
same,"No. of courses with Nausea, Grade 3",[1]; [9],0
same,"No. of courses with Nausea, Grades 1 and 2",[1]; [9],4
same,"No. of courses with Vomiting, Grade 3",[1]; [9],0
same,"No. of courses with Vomiting, Grades 1 and 2",[1]; [9],3
same,No. of courses with Grade 3 Anemia,[1]; Courses 2-7 (15 courses),0
same,No. of courses with Grade 3 Lymphopenia,[1]; Courses 2-7 (15 courses),2
same,No. of courses with Grade 3 Neutropenia,[1]; Courses 2-7 (15 courses),1
same,No. of courses with Grade 3 Thrombocytopenia,[1]; Courses 2-7 (15 courses),0
same,No. of courses with Grade 4 Anemia,[1]; Courses 2-7 (15 courses),0
same,No. of courses with Grade 4 Lymphopenia,[1]; Courses 2-7 (15 courses),0
same,No. of courses with Grade 4 Thrombocytopenia,[1]; Courses 2-7 (15 courses),0
same,No. of courses with Grade 4 Neutropenia,[1]; Courses 2-7 (15 courses),1 ^*
same,"No. of courses with ALT toxicity, Grades 1 and 2",[1]; [10],0
same,"No. of courses with AST toxicity, Grades 1 and 2",[1]; [10],0
same,"No. of courses with Alkaline phosphatase toxicity, Grades 1 and 2",[1]; [10],0
same,"No. of courses with Constipation, Grades 1 and 2",[1]; [10],0
same,"No. of courses with Diarrhea, Grades 1 and 2",[1]; [10],0
same,"No. of courses with Electrolyte abnormality, Grades 1 and 2",[1]; [10],0
same,"No. of courses with Fatigue, Grades 1 and 2",[1]; [10],1
same,"No. of courses with Hyperbilirubinemia, Grades 1 and 2",[1]; [10],0
same,"No. of courses with Hypoalbuminemia, Grades 1 and 2",[1]; [10],0
same,"No. of courses with Nausea, Grades 1 and 2",[1]; [10],1
same,"No. of courses with Vomiting, Grades 1 and 2",[1]; [10],1
same,maximum tolerated dose (MTD) and recommended phase II dose,"[1]; children with solid tumors, 1-hour iv infusion weekly x 3 every 28 days",9 mg/m^2/dose
same,primary dose-limiting adverse events,[1]; pediatric patients,neutropenia and hepatotoxicity
same,reversibility of neutropenia,[1]; pediatric patients,rapidly reversible
same,tolerability,"[1]; pediatric patients, 9 mg/m^2/dose weekly x 3 every 28 days",well tolerated
same,tolerability,"[1]; pediatric patients, 5-12 mg/m^2/dose weekly x 3 every 28 days",generally well tolerated
same,complete courses of therapy with stable disease,"[2]; 7 mg/m^2 dose level, ependymoblastoma",7 courses
same,complete courses of therapy with stable disease,"[2]; 9 mg/m^2 dose level, alveolar soft part sarcoma",5 courses
same,complete courses of therapy with stable disease,"[2]; 12 mg/m^2 dose level, anaplastic astrocytoma",4 courses
same,objective tumor responses,[2]; 24 pediatric patients evaluable for response,no objective tumor responses
same,dose dependence of terminal t1/2,[3]; human,independent of dose
same,"volume of distribution at steady state (Vss), median",[3]; human,84 L/m^2
same,"volume of distribution at steady state (Vss), range",[3]; human,23-193 L/m^2
same,Clearance,"[3]; human, 5 mg/m2",5.3 L/hr/m^2
same,Cmax,"[3]; human, 5 mg/m2, Cmax",145 ng/mL
same,half-life,"[3]; human, 5 mg/m2, t1/2",9 h
same,half-life,"[3]; human, 7 mg/m2, t1/2",14 h
same,Clearance,"[3]; human, 12 mg/m2",13.5 L/hr/m^2
same,Vss,"[3]; human, 12 mg/m2",193 L/m^2
same,Cmax,"[3]; human, 12 mg/m2, Cmax",149 ng/mL
same,half-life,"[3]; human, 12 mg/m2, t1/2",13 h
same,Cmax,"[3]; human, iv, 5 mg/m2, Cmax",86 ng/mL
same,half-life,"[3]; human, iv, 5 mg/m2, t1/2",44 h
same,Cmax,"[3]; human, iv, 7 mg/m2, Cmax",244 ng/mL
same,half-life,"[3]; human, iv, 7 mg/m2, t1/2",32 h
same,Cmax,"[3]; human, iv, 12 mg/m2, Cmax",204 ng/mL
same,half-life,"[3]; human, iv, 12 mg/m2, t1/2",8 h
same,half-life,"[3]; human, terminal elimination half-life (t1/2), median",16 h
same,half-life,"[3]; human, terminal elimination half-life (t1/2), range",8 to 44 h
same,Clearance,[3]; 5 mg/m2,3.0 L/hr/m^2
same,Clearance,[3]; 7 mg/m2,1.2 L/hr/m^2
same,Vss,[3]; 7 mg/m2,51 L/m^2
same,Clearance,[3]; 12 mg/m2,7.1 L/hr/m^2
same,Vss,[3]; 12 mg/m2,83 L/m^2
same,Ki,[4],0.6 nM
same,in vivo anti-tumor activity,[5],high level of in vivo anti-tumor activity
same,activity in other adult tumor indications,[6],No significant activity
same,maximum tolerated dose (MTD),"[7]; adult patients with breast cancer, day 1 and day 15 every 28 days",12 mg/m^2
same,maximum tolerated dose (MTD),"[7]; adult patients with solid tumors, day 1, 2 and 3 every 21 days",6 mg/m^2
same,maximum tolerated dose (MTD),"[7]; adult patients with solid tumors, weekly x 3 every 28 days",7 mg/m^2/dose
same,maximum tolerated dose (MTD),"[7]; adults with acute leukemia, days 1, 2 and 3 every 21 days",10 mg/m^2/dose
same,recommended adult phase II dose,"[7]; adults, weekly x 3 every 28 days",7 mg/m^2/dose
